Results reported in ChEMBL document CHEMBL5104108, “Concise synthesis and biological activity evaluation of novel pyrazinyl-aryl urea derivatives against several cancer cell lines, which can especially induce T24 apoptotic and necroptotic cell death” (RSC Med Chem, 2022).
The source made the active and inactive calls. The rule behind the calls is not given here.

Tests used:
T-24 [1] = assay: Up-regulation of RIPK3 expression in human T24 cells at 7.5 to 10 uM measured after 16 hrs by Western blot analysis; type: functional, cell-based; conditions: dose 7.5-10 µM
[2] = MRT (0 to 48 hrs) in Sprague-Dawley rat at 6 mg/kg, IG measured HPLC analysis; type: ADME, organism-based; conditions: in vivo, po
In short: (§1)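 Fasted (12 h) male-unspecified Sprague-Dawley rats (250 ± 20 g), n = 6 per group. Single intragastric dose of suspension (2 mg mL−1 in Tween 80/0.9% NaCl 1.5:5 v/v). Orbital blood drawn at 0.5–48 h and plasma assayed by reversed-phase C18 HPLC-UV. One-compartment fit, weight 1.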

T-24 [3] = assay: Up-regulation of MLKL expression in human T24 cells at 7.5 to 10 uM measured after 16 hrs by Western blot analysis; type: functional, cell-based; conditions: dose 7.5-10 µM
T-24 [4] = assay: Induction of necroptosis in human T24 cells assessed as necrotic cells at 7.5 to 12.5 uM measured after 16 hrs by flow cytometry analysis; type: functional, cell-based; conditions: dose 7.5-12.5 µM
In short: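 T24 cells in 60 mm dishes treated at 37 °C for 16 h with or without Nec-1 (60 μM). Washed thrice in PBS, then stained with Annexin V-FITC/PI for 15 min at room temperature in the dark. Flow cytometry, ≥1 × 10^4 events. Necrotic fraction taken as Annexin−/PI+. Done in triplicate.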

T-24 [5] = assay: Antiproliferative activity against human T24 cells measured after 24 hrs by MTT assay; type: functional, cell-based; conditions: T-24, 24 h
In short: (§2)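 Cells seeded 5 × 10^3 per well, grown overnight at 37 °C, then exposed to compound at final 1–40 μM (1, 2.5, 5, 7.5, 10, 12.5, 15, 20, 30, 40 μM) for the stated period. MTT added, 4 h at 37 °C, formazan dissolved in DMSO, absorbance read. IC50 = concentration killing 50% of cells relative to untreated control; mean ± S.D. of four independent experiments.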

[6] = Antiproliferative activity against human HCV-29 cells measured after 48 hrs by MTT assay; type: functional, cell-based; conditions: HCV-29, 48 h; in short: as §2
T-24 [7] = assay: Induction of apoptosis in human T24 cells assessed as increase in caspase-3 expression at 0 to 5 uM measured by Western blot analysis; type: functional, cell-based; conditions: dose 0-5 µM
In short: (§3)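 Apoptosis-related proteins measured by Western blot in T24 lysates: 40 μg protein per lane by SDS-PAGE, PVDF transfer, primary and peroxidase-linked secondary antibodies, ECL detection, densitometry of gray values with β-actin as loading control.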

T-24 [8] = assay: Induction of apoptosis in human T24 cells assessed as increase in cleaved caspase-8 expression at 0 to 5 uM measured by Western blot analysis; type: functional, cell-based; conditions: dose 0-5 µM; in short: as §3
T-24 [9] = assay: Down-regulation of MLKL expression in human T24 cells at 7.5 to 10 uM measured in presence of 60 uM Nec-1 after 16 hrs by Western blot analysis; type: functional, cell-based; conditions: dose 7.5-10 µM
In short: (§4)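 T24 cells co-incubated 16 h with or without Nec-1 (60 μM). Lysates quantified by BCA, 40 μg protein resolved by SDS-PAGE, transferred to PVDF, probed with primary and peroxidase-conjugated secondary antibodies, detected by ECL. Band gray values normalized to β-actin loading control.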

T-24 [10] = assay: Induction of intracellular reactive oxygen species production in human T24 cells at 5 to 10 uM measured in presence of 30 uM z-VAD after 16 hrs by flow cytometry analysis; type: functional, cell-based; conditions: dose 5-10 µM
In short: (§5)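 After 5-23 treatment (16 h), floating and adherent T24 cells pooled and loaded with DCFH-DA (final 10 μM) for 30 min at 37 °C in the dark. Cells washed, resuspended in PBS and read by flow cytometry; quantified by luminescence spectrometry as % of control. Runs with zVAD (30 μM) or Nec-1 (60 μM). Three parallel samples.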

[11] = Cmax in Sprague-Dawley rat at 6 mg/kg, IG measured HPLC analysis; type: ADME, organism-based; design: dose 6 mg/kg, route ig; conditions: in vivo, po
T-24 [12] = assay: Induction of apoptosis in human T24 cells assessed as increase in caspase-8 expression at 0 to 5 uM measured by Western blot analysis; type: functional, cell-based; conditions: dose 0-5 µM; in short: as §3
T-24 [13] = assay: Up-regulation of RIPK3 expression in human T24 cells at 2.5 to 7.5 uM measured by ELISA assay; type: functional, cell-based; conditions: dose 2.5-7.5 µM
In short: (§6)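 T24 cells pretreated, collected, diluted in PBS, counted and stored overnight at −20 °C. After membrane disruption, lysates centrifuged at 5000 × g for 5 min (4 °C). RIPK1, RIPK3 and MLKL levels then measured with ELISA kits.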

T-24 [14] = assay: Induction of apoptosis in human T24 cells assessed as apoptotic cells at 5 uM measured after 10 hrs by Annexin-V/FITC and propidium iodide staining based flow cytometry analysis; type: functional
In short: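 T24 cells in 60 mm dishes treated 10 h at 37 °C, collected, PBS-washed, resuspended in binding buffer, stained with Annexin V-FITC and PI for 15 min at room temperature in the dark. At least 1 × 10^4 events per sample by flow cytometry; apoptotic cells = early (Annexin+/PI−) plus late (Annexin+/PI+). Triplicate experiments.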

[15] = Tmax in Sprague-Dawley rat at 6 mg/kg, IG measured HPLC analysis; type: ADME, organism-based; conditions: in vivo, po; in short: as §1
T-24 [16] = assay: Induction of mitochondrial dysfunction in human T24 cells assessed as decrease in mitochondrial membrane potential at 5 to 10 uM measured by JC-1 staining based assay; type: functional, cell-based; conditions: dose 5-10 µM
In short: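 Floating and adherent T24 cells pooled after pretreatment. Washed in cold PBS and stained in the dark with JC-1 (10 μg mL−1). Red and green fluorescence imaged by laser scanning confocal microscopy, five random fields per sample.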

T-24 [17] = assay: Induction of necroptosis in human T24 cells assessed as viable cells at 12.5 uM and measured by trypan blue exclusion assay; type: functional; conditions: read-out: Activity
In short: (§7)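 T24 cells (2 × 10^5/well) exposed for 16 h with or without Nec-1 (60 μM), then stained with trypan blue. Viable and dead cells counted. Result given as % viable cells relative to untreated control.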

T-24 [18] = assay: Up-regulation of RIPK1 expression in human T24 cells at 2.5 to 7.5 uM measured by ELISA assay; type: functional, cell-based; conditions: dose 2.5-7.5 µM; in short: as §6
T-24 [19] = assay: Induction of necroptosis in human T24 cells assessed as viable cells at 10 uM and measured by trypan blue exclusion assay; type: functional; conditions: read-out: Activity; in short: as §7
T-24 [20] = assay: Down-regulation of p-RIPK3 expression in human T24 cells at 7.5 to 10 uM measured in presence of 60 uM Nec-1 after 16 hrs by Western blot analysis; type: functional, cell-based; conditions: dose 7.5-10 µM; in short: as §4
T-24 [21] = assay: Up-regulation of caspase-8 mRNA expression in human T24 cells at 2.5 to 7.5 uM measured after 10 hrs by RT-PCR analysis; type: functional, cell-based; conditions: dose 2.5-7.5 µM
T-24 [22] = assay: Induction of intracellular reactive oxygen species production in human T24 cells assessed as ROS level at 7.5 uM measured after 16 hrs by flow cytometry analysis; type: functional, cell-based
In short: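 After 16 h treatment, floating and adherent T24 cells pooled and loaded with DCFH-DA (final 10 μM) for 30 min at 37 °C in the dark, washed, resuspended in PBS and analyzed by flow cytometry; fluorescence also quantified by luminescence spectrometry. ROS expressed relative to control; mean ± S.D. of three independent experiments.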

T-24 [23] = assay: Induction of intracellular reactive oxygen species production in human T24 cells at 5 to 10 uM measured in presence of 60 uM Nec-1 after 16 hrs by flow cytometry analysis; type: functional, cell-based; conditions: dose 5-10 µM; in short: as §5
[24] = Half-life in Sprague-Dawley rat at 6 mg/kg, IG measured HPLC analysis; type: ADME, organism-based; conditions: in vivo, po

## O=C(Nc1ccc(C(F)(F)F)cc1)Nc1cccc(CNc2nccnc2Cl)c1
T-24 [1]
  Activity: Active
[2]
  MRT last: 9.17 h
T-24 [3]
  Activity: Active
T-24 [4]
  Activity: Active
T-24 [5]
  IC50: 9.18 µM
[6]
  IC50: 30 µM
T-24 [7]
  Activity: Active
T-24 [8]
  Activity: Active
T-24 [9]
  Activity: Active
T-24 [10]
  Activity: Active
[11]
  Cmax: 1190 ng/mL
T-24 [12]
  Activity: Active
T-24 [13]
  Activity: Active
T-24 [14]
  Activity: 14.83%
[15]
  Tmax: 12 h
T-24 [16]
  Activity: Active
T-24 [17]
  viability at 12.5 µM: 24.8%
T-24 [18]
  Activity: Active
T-24 [19]
  viability at 10 µM: 38%
T-24 [20]
  Activity: Active
T-24 [21]
  Activity: Active
T-24 [22]
  Activity: Active
T-24 [23]
  Activity: Active
[24]
  half-life: 6.56 h
